Hits are enriched below; roughly 1.4% of the tested compounds scored in any of these assays.
Arr AP2 block – inhibitors of human beta-arrestin and AP2 interaction | inhibition, % at 10 µM | 0.31% of 340,000 active | FITC-arrestin peptide / GST-AP2 beads, flow cytometry; AP2 beta2 appendage carries R879A mutation;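 active = inhibition above a set limit, near 3 SD of compounds lacking own fluorescence, cut at about 54% in these data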;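 note: plate controls were DMSO wells for no effect and 5 µM unlabelled arrestin peptide for full effect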
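System: GST-tagged AP2 beta2-adaptin appendage (R879A) on 4 µm glutathione beads / Reagent: FITC-arrestin peptide, 50 nM / Detection: HyperCyt-sampled flow cytometry, FL1 channel, ex 488/em 535 nm / Timing: 12 min plus 1 h, RT / Buffer or medium: PBS plus Tween 20 (0.05%) and BSA (0.1%)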
MOR-DOR inv ag – inverse agonists of human mu-delta opioid receptor heterodimerization | cell-based MOR-DOR heterodimer luminescence, inverse agonism | AID 504357 | inhibition, % at 9.3 µM | 0.21% of 340,000 active; in the data active = inhibition above about 22%, passing the limit was not always enough;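 note: 0% = cells with DMSO and 100% = wells without cells with DMSO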
Target sequence (P35372 whole entry, looked up): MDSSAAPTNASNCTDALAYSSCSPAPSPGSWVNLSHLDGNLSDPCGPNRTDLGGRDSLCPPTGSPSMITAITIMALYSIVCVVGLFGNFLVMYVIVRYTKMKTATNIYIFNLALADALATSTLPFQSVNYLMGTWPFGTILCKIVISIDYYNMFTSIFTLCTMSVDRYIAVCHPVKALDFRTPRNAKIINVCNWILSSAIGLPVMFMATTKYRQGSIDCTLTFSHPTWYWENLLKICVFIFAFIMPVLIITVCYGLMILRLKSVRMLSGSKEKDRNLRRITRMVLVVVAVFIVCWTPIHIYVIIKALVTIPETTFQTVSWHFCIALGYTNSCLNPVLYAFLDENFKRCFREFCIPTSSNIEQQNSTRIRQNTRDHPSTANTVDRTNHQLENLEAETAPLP
Target sequence (P41143 whole entry, looked up): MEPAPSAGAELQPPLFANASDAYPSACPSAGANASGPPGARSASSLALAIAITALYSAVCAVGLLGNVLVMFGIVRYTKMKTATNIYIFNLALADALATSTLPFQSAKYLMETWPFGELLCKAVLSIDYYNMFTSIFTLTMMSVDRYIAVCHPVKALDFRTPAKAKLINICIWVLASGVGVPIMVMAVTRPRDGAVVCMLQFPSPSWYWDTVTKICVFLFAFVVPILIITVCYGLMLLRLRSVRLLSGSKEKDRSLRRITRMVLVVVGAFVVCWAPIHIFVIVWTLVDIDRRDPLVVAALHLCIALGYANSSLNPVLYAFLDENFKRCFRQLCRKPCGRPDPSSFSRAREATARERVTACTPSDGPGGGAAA
HTR5A ag ctr – activates human HTR5A in OPRM1-OPRD1 agonist counter-screen; HTR5A agonist assay, luminescence, cell-based; activation, % at 9.3 µM; 0.61% of 340,000 active; AID 504692; in the data active = activation mostly above about 9.5%, no sharp cut-off; inactive = mostly below about 7.6%;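 note: 0% = cells with vehicle only and 100% = reference agonist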
HTR5A inv ctr – inverse agonist of human HTR5A in OPRM1-OPRD1 counter-screen | AID 504634 | HTR5A cell line, luminescence, inverse agonism | inhibition, % at 9.3 µM | P47898 | 0.083% of 340,000 active; in the data active = inhibition mostly above about 23%, no sharp cut-off; inactive = mostly below about 18%;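 note: 0% = cells with DMSO and 100% = no-cell wells with DMSO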
MOR-DOR ag – OPRM1-OPRD1 heterodimerization agonism | cells, luminescence | AID 504326 | 0.3% of 340,000 active | activation, % at 9.3 µM; in the data active = activation above about 18%;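 note: 0% = vehicle-treated cells and 100% = reference agonist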
DAGLB inh – blocks human DAGLB lipase activity; AID 504411; Q8NCG7; inhibition, % at 5.17 µM; HEK293T DAGLB membrane lysate, EnzChek fluorogenic substrate; 0.059% of 340,000 active; in the data active = inhibition above about 34%;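 note: 0% = enzyme with vehicle and 100% = wells lacking enzyme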
* marks the source's active call; other numbers are inactive results.

Screening O=C(OCc1ccc(F)cc1)c1cc2ccccc2cc1O returned Arr AP2 block 3, MOR-DOR inv ag -3, HTR5A ag ctr 2, HTR5A inv ctr -7, MOR-DOR ag 1 and DAGLB inh -16.
`CCC(/C=C1\Sc2ccc(OC)cc2N1CC)=C\c1sc2ccc(OC)cc2[n+]1CCCS(=O)(=O)[O-]` gave Arr AP2 block 12, MOR-DOR inv ag -2, HTR5A ag ctr 0, HTR5A inv ctr 0, MOR-DOR ag 0 and DAGLB inh 4.
Cc1ccc(-c2nn3c(-c4ccccc4)nnc3o2)cc1 was read as DAGLB inh -14.
Cc1c(N)cc(S(=O)(=O)O)cc1NC(=O)c1cccc([N+](=O)[O-])c1 was read as Arr AP2 block 9, MOR-DOR inv ag 7, HTR5A ag ctr 4, HTR5A inv ctr -15, MOR-DOR ag -1 and DAGLB inh 2.
Screening COc1ccc(-c2sc3ccc(N4CCOCC4)cc3c2C#CC2(O)CCCCC2)cc1 returned Arr AP2 block -3, MOR-DOR inv ag -25, HTR5A ag ctr 13*, HTR5A inv ctr -46, MOR-DOR ag 4 and DAGLB inh 0.
Screening COc1ccc(C(=O)/C(=C\c2ccco2)N2C=CC=CC2=C(C#N)C#N)cc1 returned Arr AP2 block 19, MOR-DOR inv ag 33*, HTR5A ag ctr -3, HTR5A inv ctr 7, MOR-DOR ag -5 and DAGLB inh -5.
Screening O[C@H]1C[C@H](c2ccccc2)N(CC2CCCCC2)C[C@@H]1n1cc(C2CC2)nn1 returned DAGLB inh 0.
COc1ccc(Oc2nccc(-c3ccccc3)c2C#N)cc1 was read as Arr AP2 block 18, MOR-DOR inv ag 0, HTR5A ag ctr 11*, HTR5A inv ctr -15, MOR-DOR ag 0 and DAGLB inh -4.
CCCC(=O)OCCNc1cc(Sc2nccn2C)c2nonc2c1[N+](=O)[O-] was read as Arr AP2 block -3, MOR-DOR inv ag 40*, HTR5A ag ctr -8, HTR5A inv ctr -18, MOR-DOR ag -7 and DAGLB inh -2.
Screening O=C(Nc1cc(Sc2ccccn2)cc([N+](=O)[O-])c1)c1ccc(Cl)cc1 returned Arr AP2 block -6, MOR-DOR inv ag -134, HTR5A ag ctr 19*, HTR5A inv ctr -22, MOR-DOR ag 29* and DAGLB inh -5.
CCN1C(Nc2ccccc2)=NC[C@@H]1C was read as Arr AP2 block -6, MOR-DOR inv ag -1, HTR5A ag ctr 13*, HTR5A inv ctr -6, MOR-DOR ag 0 and DAGLB inh 2.
COc1ccc(-c2nc(-c3ccccc3)c(-c3cccs3)[nH]2)cc1OC was read as Arr AP2 block 0, MOR-DOR inv ag -4, HTR5A ag ctr -3, HTR5A inv ctr 9, MOR-DOR ag 1 and DAGLB inh 1.
N#Cc1cnn(-c2ccccc2)c1NC(=O)CN1CCOCC1 was read as Arr AP2 block -18.
For COc1ccccc1N(C)S(=O)(=O)c1ccc(C(=O)N(C)Cc2cccc(F)c2)cc1 the results were DAGLB inh -2.
For O=C(OCC(=O)N1CCCCC1)c1cc(=O)[nH]c2ccccc12 the results were Arr AP2 block 33, MOR-DOR inv ag 0, HTR5A ag ctr 13*, HTR5A inv ctr 17, MOR-DOR ag 0 and DAGLB inh 0.
For CCCN(CC(=O)Nc1ccccc1C)C(=O)COC(=O)c1cnc(C)cn1 the results were Arr AP2 block 1, MOR-DOR inv ag -4, HTR5A ag ctr 10*, HTR5A inv ctr -28, MOR-DOR ag 1 and DAGLB inh 0.
`O=C(O)c1cccc(N/N=C(\N=Nc2ccccc2)c2ccccc2)c1` gave Arr AP2 block 5, MOR-DOR inv ag 25, HTR5A ag ctr -1, HTR5A inv ctr 24, MOR-DOR ag -4 and DAGLB inh 21.
For CCOC(=O)C(=CNc1ccc(NC2=NCC(C)S2)cc1)C(=O)OCC (stereo unspecified) the results were Arr AP2 block 0, MOR-DOR inv ag -18, HTR5A ag ctr 9.8*, HTR5A inv ctr -26, MOR-DOR ag 4 and DAGLB inh -1.
C=CCOc1ccc(C[C@H](N)C(=O)NC[C@H]2O[C@@H](n3cc(C)c(=O)[nH]c3=O)C[C@@H]2O)cc1 was read as DAGLB inh -1.
Cc1ccc(-c2csc(NC(=O)CSc3nnc4c(n3)[nH]c3ccccc34)n2)cc1 was read as MOR-DOR inv ag -28, HTR5A ag ctr 13*, HTR5A inv ctr -49, MOR-DOR ag 5 and DAGLB inh 3.
Screening CCCCc1ccc(NC(=S)N2CCCC2)cc1 returned Arr AP2 block -1, MOR-DOR inv ag 12, HTR5A ag ctr 12*, HTR5A inv ctr -45, MOR-DOR ag -2 and DAGLB inh -1.
CC(C)Cn1c(N)c(C(=O)COC(=O)c2ccc(Cl)cc2)c(=O)n(C)c1=O was read as Arr AP2 block -11, MOR-DOR inv ag -18, HTR5A ag ctr -3, HTR5A inv ctr -12, MOR-DOR ag 4 and DAGLB inh -3.
Screening O=C(COC(=O)COc1ccc(Br)cc1)NC1CCS(=O)(=O)C1 (stereo unspecified) returned DAGLB inh 0.
CC(=O)N(c1c(C)n(C)n(-c2ccccc2)c1=O)C1(C(=O)NC2CCCCC2)CCCCC1 was read as Arr AP2 block 17, MOR-DOR inv ag 1, HTR5A ag ctr -3, HTR5A inv ctr 7, MOR-DOR ag 0 and DAGLB inh -4.
Screening O=C(Nc1ncccc1O)c1ccc(S(=O)(=O)NCc2ccco2)cc1 returned DAGLB inh -3.
`Nc1c(C(=O)NCC2CCCO2)sc2nc3c(c(-c4ccco4)c12)CC/C3=C\c1ccco1` (stereo unspecified) gave Arr AP2 block 56*, MOR-DOR inv ag 0, HTR5A ag ctr -1, HTR5A inv ctr 2, MOR-DOR ag 0 and DAGLB inh 6.
`COc1ccc(Nc2nc(N)nc(CN3CCOCC3)n2)cc1` gave Arr AP2 block 1, MOR-DOR inv ag 7, HTR5A ag ctr 0, HTR5A inv ctr 20, MOR-DOR ag -1 and DAGLB inh 0.
`Cc1ccc(NC(=S)NNC(=O)Nc2ccccc2)cc1` gave Arr AP2 block -6, MOR-DOR inv ag 34*, HTR5A ag ctr -11, HTR5A inv ctr 29*, MOR-DOR ag -6 and DAGLB inh -2.
`CCC(CC)C(=O)c1c[nH]c(C(=O)NCCc2ccccn2)c1` gave Arr AP2 block -3, MOR-DOR inv ag -2, HTR5A ag ctr 13*, HTR5A inv ctr -1, MOR-DOR ag 0 and DAGLB inh -3.
CCCCOC(=O)Nc1ccc(N2CCCCC2)cc1 was read as Arr AP2 block 2, MOR-DOR inv ag -10, HTR5A ag ctr 9.6*, HTR5A inv ctr 6, MOR-DOR ag 2 and DAGLB inh 1.

Source: PubChem
